ChEMBL document CHEMBL1909510, “Synthesis and evaluation of cytotoxic effects of hanultarin and its derivatives” (Bioorg Med Chem Lett, 2011)
Calls of active or inactive are those of the source. The rule behind the calls is not given here.

Columns and labels:
Assay type in all cases: functional, cell-based
[1] = tested on: B16-F10; test: Cytotoxicity against mouse B16F10 cells after 48 hrs by sulforhodamine B assay; settings: B16-F10, 48 h
Summary of the method: (§1)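 SRB assay, done in triplicate on each cell line across 1.56–50 µg/mL; IC50 determined per cell line. Lines are A549 (human lung cancer), B16F10 (mouse melanoma), HCT-15 (human colon), SKOV3 (human ovary) and SKMel2 (human skin).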

[2] = tested on: HCT-15; test: Cytotoxicity against human HCT15 cells after 48 hrs by sulforhodamine B assay; settings: HCT-15, 48 h; summary of the method: as §1
[3] = tested on: SK-MEL-2; test: Cytotoxicity against human SK-MEL-2 cells after 48 hrs by sulforhodamine B assay; settings: SK-MEL-2, 48 h; summary of the method: as §1
[4] = tested on: SK-OV-3; test: Cytotoxicity against human SKOV3 cells after 48 hrs by sulforhodamine B assay; settings: SK-OV-3, 48 h; summary of the method: as §1
[5] = tested on: A549; test: Cytotoxicity against human A549 cells after 48 hrs by sulforhodamine B assay; settings: A549, 48 h; summary of the method: as §1
[6] = tested on: A549; test: Induction of microtubule disruption in human A549 cells at IC50 after 48 hrs by immunocytochemical analysis
[7] = tested on: A549; test: Induction of nucleus disruption in human A549 cells at IC50 after 48 hrs by immunocytochemical analysis
[8] = tested on: A549; test: Induction of actin disruption in human A549 cells at IC50 after 48 hrs by immunocytochemical analysis

| SMILES | IC50 [1] | IC50 [2] | IC50 [3] | IC50 [4] | IC50 [5] | Activity [6] | Activity [7] | Activity [8] |
| --- | --- | --- | --- | --- | --- | --- | --- | --- |
| COc1cc(CC(=O)OC[C@H](Cc2ccc(O)c(OC)c2)[C@H](CO)Cc2ccc(O)c(OC)c2)ccc1O (racemic) | 71.8 µM | 52.2 µM | > 76 µM | > 76 µM | 65.3 µM | – | – | – |
| COc1cc(CC(=O)OC[C@H](Cc2ccc(O)c(OC)c2)[C@H](COC(=O)Cc2ccc(O)c(OC)c2)Cc2ccc(O)c(OC)c2)ccc1O (racemic) | 13.3 µM | 15.9 µM | 14.2 µM | 30.8 µM | 17.5 µM | Active | inactive | Active |
| COc1cc(CCC(=O)OC[C@H](Cc2ccc(O)c(OC)c2)[C@H](CO)Cc2ccc(O)c(OC)c2)ccc1O (racemic) | 68.4 µM | 49.6 µM | 64 µM | > 74 µM | 65.7 µM | – | – | – |
| COc1cc(CCC(=O)OC[C@H](Cc2ccc(O)c(OC)c2)[C@H](COC(=O)CCc2ccc(O)c(OC)c2)Cc2ccc(O)c(OC)c2)ccc1O (racemic) | 12.8 µM | 10 µM | 10.3 µM | 35.9 µM | 12.1 µM | Active | inactive | Active |
| COc1cc(/C=C/C(=O)OC[C@H](Cc2ccc(O)c(OC)c2)[C@H](COC(=O)/C=C/c2ccc(O)c(OC)c2)Cc2ccc(O)c(OC)c2)ccc1O (racemic) | 9.8 µM | 8.3 µM | 8.3 µM | 21.7 µM | 7.1 µM | Active | inactive | Active |
| COc1cc(C[C@@H](CO)[C@H](CO)Cc2ccc(O)c(OC)c2)ccc1O (racemic) [(+)-SECOISOLARICIRESINOL] | > 110 µM | > 110 µM | > 110 µM | > 110 µM | > 110 µM | – | – | – |
| COc1cc(/C=C/C(=O)OC[C@H](Cc2ccc(O)c(OC)c2)[C@H](CO)Cc2ccc(O)c(OC)c2)ccc1O (racemic) [HANULTARIN] | 21.4 µM | 29.3 µM | 17.3 µM | 63.9 µM | 29.5 µM | Active | inactive | Active |
